According to ChEMBL document CHEMBL2424600, “Synthetic polyamines activating autophagy: effects on cancer cell death” (Eur J Med Chem, 2013):
The source made the active and inactive calls. The calls are words filed in the database; no cut-off is given here.

Legend:
HeLa [1] = assay: Induction of autophagy in human HeLa cells assessed as appearance of vacuoles in cytoplasm containing mitochondrion at 2 uM after 24 hrs by transmission electron microscopic analysis; type: functional, cell-based
In short: (§1)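 HeLa seeded on glass slides at 1.3 × 10^6 cells/well for 24 h, treated 24 h with 2 µM, fixed in 2.5% glutaraldehyde in 0.1 M phosphate buffer 2 h at 4 °C, post-fixed in 1% OsO4 1 h at 4 °C, examined by transmission electron microscopy for cytoplasmic vacuoles.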

HeLa [2] = assay: Cytotoxicity against human HeLa cells assessed as decrease in cell survival at 2 uM after 24 hrs at pH 6.4 by trypan blue exclusion assay; type: functional, cell-based
In short: (§2)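 HeLa given 2 µM for 24 h with uptake-modifying conditions: 0.5 mM spermine plus 1 mM aminoguanidine (inhibits serum amine oxidases); 0.1 mM DFMO with 48 h pretreatment; or medium adjusted to pH 6.4 with HCl instead of 7.2. Survival by trypan blue exclusion vs control; triplicate means ± S.E.M.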

HeLa [3] = assay: Cytotoxicity against human HeLa cells assessed as decrease in cell survival at 2 uM after 24 hrs by trypan blue exclusion assay in presence of DFMO; type: functional, cell-based; in short: as §2
HeLa [4] = assay: Cytotoxicity against human HeLa cells assessed as decrease in cell survival at 2 uM after 24 hrs by trypan blue exclusion assay in presence of spermine; type: functional, cell-based; in short: as §2
HeLa [5] = assay: Cytotoxicity against human HeLa cells assessed as decrease in cell survival at 2 uM after 24 hrs by trypan blue exclusion assay relative to control; type: functional; conditions: read-out: Survival
In short: (§3)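 HeLa cells grown in EMEM with 10% FBS, 1% glutamine, 1% nonessential amino acids, 1 mM pyruvate and antibiotics at 37 °C in 5% CO2. Compound added from DMSO stock (DMSO 0.1% of volume; controls got DMSO only) and exposed 24 h. Viability read by trypan blue exclusion in triplicate samples, at least 10 fields counted. Survival given as % viable cells versus control.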

HeLa [6] = assay: Cytotoxicity against human HeLa cells assessed as decrease in cell survival up to 3 mM after 24 hrs by trypan blue exclusion assay in presence of N-acetylcysteine; type: functional, cell-based
In short: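 HeLa exposed 24 h to the indicated concentrations with or without 5 mM N-acetylcysteine. Survival by trypan blue exclusion relative to control; triplicate means ± S.E.M.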

HeLa [7] = assay: Induction of intracellular peroxide formation in human HeLa cells at 2 uM after 3 hrs by DCFDA staining-based flow cytometric analysis; type: functional, cell-based
In short: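 HeLa treated 3 h with 2 µM, then loaded with 5 µM DCFDA for 30 min at 37 °C. DCF fluorescence measured by flow cytometry with logarithmic amplification; mean fluorescence channel vs DMSO control.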

HeLa [8] = assay: Disruption of mitochondrial membrane potential in human HeLa cells at 2 uM after 4 hrs by DiOC6/propidium iodide staining-based flow cytometric analysis; type: functional
In short: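 After treatment, HeLa (1 × 10^6 cells/mL) stained with 4 nM DiOC6 for 40 min at 37 °C in the dark, counterstained with 5 µg/mL propidium iodide to exclude dead cells. Flow cytometry with logarithmic amplification, argon laser; mean green fluorescence channel recorded.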

HeLa [9] = assay: Induction of autophagy in human HeLa cells assessed as appearance of acidic vesicular organelles at 2 uM after 3 hrs by acridine orange staining-based immunofluorescence microscopic analysis; type: functional, cell-based
In short: (§4)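 HeLa treated 3 h with DMSO or 2 µM, with or without 2 h pretreatment with 5 mM NAC; stained with acridine orange and imaged by fluorescence microscopy for cells with orange–red acidic vesicular organelles. Two independent experiments.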

HeLa [10] = assay: Induction of autophagy in human HeLa cells assessed as appearance of acidic vesicular organelles at 2 uM after 3 hrs by acridine orange staining-based immunofluorescence microscopic analysis in presence of N-acetylcysteine; type: functional, cell-based; in short: as §4
HeLa [11] = assay: Induction of autophagy in human HeLa cells assessed as conversion of LC3-1 protein to LC3-2 protein at 2 uM after 3 hrs by Western blot analysis; type: functional, cell-based
In short: (§5)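 HeLa treated 3 h with 2 µM in presence or absence of 5 mM NAC; 50 µg protein analysed by Western blot with monoclonal antibody recognising LC3-I (18 kDa) and LC3-II (16 kDa).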

HeLa [12] = assay: Induction of autophagy in human HeLa cells assessed as conversion of LC3-1 protein to LC3-2 protein at 2 uM after 3 hrs by Western blot analysis in presence of N-acetylcysteine; type: functional, cell-based; in short: as §5
HeLa [13] = assay: Induction of autophagy in human HeLa cells assessed as conversion of LC3-1 protein to LC3-2 protein at 2 uM after 3 hrs by Western blot analysis in presence of bafilomycin A; type: functional, cell-based
HeLa [14] = assay: Induction of autophagy in human HeLa cells transfected with Atg5 siRNA assessed as acidic vesicles accumulation at 2 uM after 24 hrs by acridine orange staining-based immunofluorescence microscopic analysis relative to cell transfected with control siRNA; type: functional
In short: (§6)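 HeLa at 50% confluence transfected 24 h with 100 nM (final) Atg5 or control siRNA, then after a further 24 h incubated 24 h ± 2 µM compound. Cell death by trypan blue; acidic vesicle accumulation by acridine orange staining. Atg5 knockdown checked by blot. Triplicate means ± S.E.M.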

HeLa [15] = assay: Cytotoxicity against human HeLa cells transfected with Atg5 siRNA assessed as decrease in cell survival at 2 uM after 24 hrs by trypan blue exclusion assay; type: functional, cell-based; in short: as §6
HeLa [16] = assay: Induction of apoptosis in human HeLa cells assessed as increase in caspase 3/7 activity at 2 uM after 24 hrs by DEVD-based fluorometric analysis; type: functional, cell-based
In short: (§7)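 HeLa treated 24 h with 25 µM DENSPM (positive control) or the indicated concentrations of compound; DEVDase (caspase 3/7) activity measured. Means ± S.E.M. of three replicates vs control.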

HeLa [17] = assay: Induction of apoptosis in human HeLa cells assessed as chromatin condensation at 2 uM after 24 hrs by DAPI staining assay; type: functional, cell-based
In short: (§8)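 HeLa treated 24 h with 2 µM, then stained with DAPI and scored for chromatin condensation and nuclear fragmentation/condensation.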

HeLa [18] = assay: Induction of apoptosis in human HeLa cells assessed as nuclear fragmentation at 2 uM after 24 hrs by DAPI staining assay; type: functional, cell-based; in short: as §8
HeLa [19] = assay: Induction of apoptosis in human HeLa cells assessed as nuclear condensation at 2 uM after 24 hrs by DAPI staining assay; type: functional, cell-based; in short: as §8
HeLa [20] = assay: Cytotoxicity against human HeLa cells assessed as decrease in cell survival at 2 uM after 24 hrs by trypan blue exclusion assay in presence of Z-VADfmk; type: functional, cell-based
In short: (§9)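 HeLa pretreated 2 h with Z-VADfmk (50 µM) or necrostatin-1 (20 µM), then exposed to compound for 24 h. Viability by trypan blue exclusion, survival as % of viable control cells; means ± S.E.M. of three determinations.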

HeLa [21] = assay: Cytotoxicity against human HeLa cells assessed as decrease in cell survival at 2 uM after 24 hrs by trypan blue exclusion assay in presence of necrostatin-1; type: functional, cell-based; in short: as §9
HeLa [22] = assay: Induction of autophagy in human HeLa cells assessed as appearance of vacuoles in cytoplasm containing organic materials at 2 uM after 24 hrs by transmission electron microscopic analysis; type: functional, cell-based; in short: as §1
[23] = Cytotoxicity against human SH-SY5Y cells assessed as cell survival after 48 hrs by trypan blue exclusion assay; type: functional, cell-based
In short: (§10)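 Cells exposed 48 h to increasing concentrations in DMSO (0.1% of medium) at 37 °C, 5% CO2. Trypan blue exclusion counts, at least 10 fields per sample, survival as % of viable control cells. IC50 interpolated from dose–response curve; means ± S.E.M. of three to four replicates.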

HeLa [24] = assay: Cytotoxicity against human HeLa cells assessed as cell survival after 48 hrs by trypan blue exclusion assay; type: functional, cell-based; in short: as §10
HT-29 [25] = assay: Cytotoxicity against human HT-29 cells assessed as cell survival after 48 hrs by trypan blue exclusion assay; type: functional, cell-based; conditions: HT-29, 48 h; in short: as §10
HL-60 [26] = assay: Cytotoxicity against human HL60 cells assessed as cell survival after 48 hrs by trypan blue exclusion assay; type: functional, cell-based; conditions: HL-60, 48 h; in short: as §10
LoVo [27] = assay: Cytotoxicity against human LoVo cells assessed as cell survival after 48 hrs by trypan blue exclusion assay; type: functional, cell-based; in short: as §10
U2OS [28] = assay: Cytotoxicity against human U2OS cells assessed as cell survival after 48 hrs by trypan blue exclusion assay; type: functional, cell-based; in short: as §10
SAOS-2 [29] = assay: Cytotoxicity against human p53-deficient Saos2 cells assessed as cell survival after 48 hrs by trypan blue exclusion assay; type: functional, cell-based; conditions: SAOS-2, 48 h; in short: as §10
HT-29 [30] = assay: Cytotoxicity against human HT-29 cells assessed as cell survival after 24 hrs by trypan blue exclusion assay; type: functional, cell-based; conditions: HT-29, 24 h
In short: (§11)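 Cells exposed 24 h to increasing concentrations (DMSO vehicle, 0.1% of medium; controls got DMSO) at 37 °C, 5% CO2. Viability by trypan blue exclusion, triplicate samples, at least 10 fields counted each; survival as % of viable cells vs control. IC50 read from dose–response curve as concentration giving 50% survival.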

[31] = Cytotoxicity against human SH-SY5Y cells assessed as cell survival after 24 hrs by trypan blue exclusion assay; type: functional, cell-based; in short: as §11
LoVo [32] = assay: Cytotoxicity against human LoVo cells assessed as cell survival after 24 hrs by trypan blue exclusion assay; type: functional, cell-based; in short: as §11
HL-60 [33] = assay: Cytotoxicity against human HL60 cells assessed as cell survival after 24 hrs by trypan blue exclusion assay; type: functional, cell-based; conditions: HL-60, 24 h; in short: as §11
U2OS [34] = assay: Cytotoxicity against human U2OS cells assessed as cell survival after 24 hrs by trypan blue exclusion assay; type: functional, cell-based; in short: as §11
SAOS-2 [35] = assay: Cytotoxicity against human p53-deficient Saos2 cells assessed as cell survival after 24 hrs by trypan blue exclusion assay; type: functional, cell-based; conditions: SAOS-2, 24 h; in short: as §11
Thymocyte = assay: Cytotoxicity against rat thymocytes assessed as cell survival after 24 hrs by trypan blue exclusion assay; type: cell-based; in short: as §11
[36] = Cytotoxicity against human C-28/I2 cells assessed as cell survival after 24 hrs by trypan blue exclusion assay; type: cell-based; conditions: C28/I2, 24 h; in short: as §11
HeLa [37] = assay: Cytotoxicity against human HeLa cells assessed as cell survival after 24 hrs by trypan blue exclusion assay; type: functional, cell-based; in short: as §11
HeLa [38] = assay: Induction of autophagy in human HeLa cells assessed as acidic vesicles accumulation at 20 uM after 3 hrs by acridine orange staining-based immunofluorescence microscopic analysis; type: functional, cell-based
In short: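 HeLa incubated 3 h with 20 µM compound; acidic vesicle accumulation scored after acridine orange staining. Triplicate means ± S.E.M.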

HeLa [39] = assay: Induction of autophagy in human HeLa cells assessed as conversion of LC3-1 protein to LC3-2 protein at 25 uM after 24 hrs by Western blot analysis; type: functional, cell-based
In short: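 HeLa incubated 24 h with DENSPM (25 µM) or spermidine (8 mM); LC3-I/LC3-II processing by Western blot of 50 µg protein with monoclonal anti-LC3 antibody.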

HeLa [40] = assay: Cytotoxicity against human HeLa cells assessed as decrease in cell survival at 25 uM after 24 hrs by trypan blue exclusion assay relative to control; type: functional; conditions: read-out: Survival; in short: as §3
HeLa [41] = assay: Induction of apoptosis in human HeLa cells assessed as increase in caspase 3/7 activity at 25 uM after 24 hrs by DEVD-based fluorometric analysis; type: functional, cell-based; in short: as §7

c1ccc(C(CNCCCCCCNCCCCCCCCCCCCNCCCCCCNCC(c2ccccc2)c2ccccc2)c2ccccc2)cc1
Activity (HeLa [1]): Active | Activity (HeLa [2]): inactive | Activity (HeLa [3]): Active | Activity (HeLa [4]): Active | viability at 2 µM (HeLa [5]): 50% | Activity (HeLa [6]): inactive | Activity (HeLa [7]): Active | Activity (HeLa [8]): >50% | Activity (HeLa [9]): Active | Activity (HeLa [10]): inactive | Activity (HeLa [11]): Active | Activity (HeLa [12]): inactive | Activity (HeLa [13]): Active | Activity (HeLa [14]): inactive | Activity (HeLa [15]): Active | Activity (HeLa [16]): inactive | Activity (HeLa [17]): inactive | Activity (HeLa [18]): inactive | Activity (HeLa [19]): inactive | Activity (HeLa [20]): Active | Activity (HeLa [21]): Active | Activity (HeLa [22]): Active | IC50 [23]: 900 nM | IC50 (HeLa [24]): 600 nM | IC50 (HT-29 [25]): 1100 nM | IC50 (HL-60 [26]): 700 nM | IC50 (LoVo [27]): 800 nM | IC50 (U2OS [28]): 400 nM | IC50 (SAOS-2 [29]): 300 nM | IC50 (HT-29 [30]): 2400 nM | IC50 [31]: 2800 nM | IC50 (LoVo [32]): 2000 nM | IC50 (HL-60 [33]): 1900 nM | IC50 (U2OS [34]): 1100 nM | IC50 (SAOS-2 [35]): 900 nM | IC50 (Thymocyte): 6800 nM | IC50 [36]: 4300 nM | IC50 (HeLa [37]): 1600 nM

c1ccc(C(CNCCCCCCNCCCCCCCCNCCCCCCNCC(c2ccccc2)c2ccccc2)c2ccccc2)cc1
Activity (HeLa [38]): Active | IC50 (Thymocyte): 82000 nM | IC50 [36]: 60000 nM | IC50 (HeLa [37]): 18000 nM

CCNCCCNCCCNCCCNCC [BIS(ETHYL)NORSPERMINE]
Activity (HeLa [39]): inactive | viability at 25 µM (HeLa [40]): 50% | Activity (HeLa [41]): Active
